Assay outcomes deposited in PubChem by several laboratories.
Compounds with a hit are over-represented: about 12% of the library has one in this group of screens.
Dynein cargo inh: inhibitors of GR-EGFP nuclear translocation, primary screen, dynein cargo transport inhibitor project, imaging, high-content, 3617.4 mouse cells. test concentration mostly 20 µM; stimulated with dexamethasone, 1 µM; hits give low values. z-score, hits read low. actives 0.47% (n = 220,000);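 active = plate z-score of nuclear minus cytoplasmic receptor signal below a set negative limit, without overly bright fluorescence or cell loss, cut at about -3.5 in these data, passing the limit was not always enough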;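 note: z-score of nuclear minus cytoplasmic ring GR-EGFP intensity difference per well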
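Buffer or medium: tet-free, stripped-serum medium; reagent: dexamethasone at 1.0 µM final, 30 min; incubation: 48 h induction, 1 h compound, 30 min dex at 37 °C; measured by: formaldehyde fixation, Hoechst nuclear stain, 10x automated fluorescence imaging; read-out: nuclear-to-cytoplasmic GR-EGFP distribution per well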
bCat nuc transl: modulators of beta-catenin nuclear translocation, primary screen, imaging, HeLa cells, immunofluorescence, high-content | actives 0.3% (n = 190,000) | nuclear translocation activity, % at 5 µM | AID 1665, 2009;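 active = nuclear translocation activity above 50% at 5 µM, with a well cell count of 50 or more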;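 note: per-cell ratio of nuclear to cytoplasmic median beta-catenin stain intensity; plate controls were DMSO negative control for no effect and GSK-3 inhibitor IX positive control for full effect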
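Assay system: human HeLa cells, native beta-catenin; doses: 5 µM primary, 0.02–20 µM confirmation; incubation: compound treatment 24 h, 37°C, 5% CO2; technique: fluorescence imaging of beta-catenin antibody stain plus DAPI; measure: % activation, nuclear-to-cytoplasmic median beta-catenin signal ratio per cell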
MT stabilize HCS: microtubule stabilizers in HeLa cells, primary screen, imaging, high-content imaging; HeLa tubulin immunostaining HCS, 24 h; share of cells brighter than vehicle mean+2SD; % tubulin-high responders, % at 10 µM; actives 0.83% (n = 200,000);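 active = plate Z-score above 3 for both tubulin-high and condensed-nucleus cell shares, with cell loss under 80%, at 10 µM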;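 note: anti alpha tubulin signal scored within the nucleus-defined area of each cell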
Lmaj promast: Leishmania major promastigote growth inhibition, primary screen; Leishmania major promastigotes, resazurin fluorescence viability; inhibition, % at 10 µM; actives 9% (n = 200,000); in the data active = inhibition above about 50%;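 note: promastigotes grown with compound for 44 hours at 28 °C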
CHOP inh: inhibitors of CHOP promoter induction, primary screen, cell-based, unfolded protein response, luciferase reporter; inhibition, % at 10 µM; actives 3.8% (n = 220,000); CHO-K1 CHOP-promoter luciferase, tunicamycin-induced, 15-18 h; AID 2732, 2010;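 active = compounds that reduced the stress-induced luciferase reporter signal by more than about 70% of percent inhibition, limit read from the data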;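 note: 0% = tunicamycin plus vehicle and 100% = wells without tunicamycin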
Autophagy HCS: autophagy modulators in MEF cells, primary screen, imaging, high-content, MEF GFP-LC3; MEF GFP-LC3 puncta imaging; test concentration mostly 10 µM; calls only at 10 µM (by protocol); actives 0.98% (n = 190,000); AID 463193, 2010;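 active = percentage of spot-positive cells more than 3 SD above its plate mean, without a fluorescence outlier flag or 80% toxicity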;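 note: spot-positive cell cutoff set from DMSO-treated cells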
Active calls of the source: *; i = inactive; x = not tested or not shown; + = active, no number.

SMILES | Dynein cargo inh | bCat nuc transl | MT stabilize HCS | Lmaj promast | CHOP inh | Autophagy HCS
CCCNC(=O)COC(=O)c1ccccc1OCC(=O)Nc1ccc(Br)cc1 | -0.2 | -3 | 4 | -3 | 80* | i
COc1cccc(/C=N/NC(=O)c2ccc([N+](=O)[O-])cc2Cl)c1O | 2.7 | 0 | 3 | 99* | 70* | i
O=C1c2ccccc2C2=Nc3ccccc3SC(c3ccc(Cl)cc3)C12 (stereo unspecified) | -1.7 | -1 | 4 | 99* | 16 | i
COc1ccc2nc(C)cc(Nc3ccc(N4CCOCC4)cc3)c2c1 | -0.25 | -2 | 1 | 51* | -12 | i
Cc1cccc(NC(=O)CSc2nnc(-c3cc(C)n(-c4ccccc4)c3C)o2)c1C | 2.8 | 0 | 4 | 27 | 91* | i
O=C(N/C(=C\c1ccc(Cl)cc1)C(=O)N1CCOCC1)c1ccc([N+](=O)[O-])cc1 | 2.2 | -1 | 4 | 12 | -5 | i
Clc1ccc(-c2nc3ccccc3n2OCc2ccccc2)cc1 | -0.72 | 1 | 1 | -4 | 81* | i
O=C(CNC(=O)c1cccc(F)c1)N/N=C/c1ccc(O)c([N+](=O)[O-])c1 | 0.38 | -2 | 8 | 46 | 4 | i
CC(C)c1cc(CN2CCN(Cc3ccc(F)c(F)c3)C(CCO)C2)[nH]n1 (stereo unspecified) | 0.48 | 0 | 2 | 6 | -4 | i
O=C(Nc1ccc(Cl)cc1)Nc1nnc(Cc2ccc([N+](=O)[O-])cc2)s1 | -0.85 | -1 | 4 | -6 | 0 | i
Cc1cc(C)c2c(c1)/C(=N\N=c1\sc3ccccc3n1C)C(=O)N2 | 0.34 | -1 | x | x | 69 | x
COC(=O)c1ccccc1NC(=O)C(=O)NCc1ccncc1 | 1.9 | 0 | 3 | 1 | 2 | i
CCOc1cccc(CN2CCCC(CCC(=O)NCc3ccccc3F)C2)c1O (stereo unspecified) | 0.83 | -2 | 2 | 56* | 13 | i
c1ccc2c(c1)OCCOCCOc1ccccc1OCCOCCO2 | 1.7 | x | 4 | 1 | 60 | i
Cc1ccccc1Nc1c(-c2ccccn2)nc2c(C)cccn12 | -0.14 | -1 | 4 | 37 | -18 | i
CCN(Cc1ccccc1)C(=O)C1CCN(Cc2sccc2C)CC1 | -0.11 | -2 | 3 | -9 | -2 | i
Cc1ccnc(NC(c2ccccn2)c2c(C)[nH]c3ccccc23)c1 (stereo unspecified) | -1.3 | -3 | 4 | 74* | -60 | i
Cc1ccc(/C=C/C(=O)NCc2cccs2)c(C)c1 | -0.031 | -1 | 4 | 8 | -13 | i
C[C@H](NS(=O)(=O)c1ccccc1F)C(=O)OCC(=O)N1CCc2ccccc21 | -0.5 | -3 | 1 | 1 | 10 | i
Cc1cc(C)cc(C(=O)OCC(=O)Nc2cccc(S(=O)(=O)NC3=NCCCCC3)c2)c1 | -0.77 | -2 | 4 | 52* | 36 | i
O=C(O)c1cc(NC(=O)c2ccc(Cl)c([N+](=O)[O-])c2)cc(C(=O)O)c1 | -0.35 | -2 | 6 | -9 | 2 | i
Cc1ccc(C(=O)N2CCCC2)cc1S(=O)(=O)Nc1ccccc1 | 2.9 | x | 3 | 3 | -11 | i
Cn1c(SCC(=O)Nc2cccc(Br)c2)nnc1-c1cc2ccccc2o1 | -0.26 | -2 | 3 | -3 | 91* | i
c1ccc2c(c1)oc1c(NCCCn3ccnc3)ncnc12 | 3.4 | 0 | 2 | 94* | 11 | +
Oc1ccc2ccccc2c1C=Nc1cc(C(F)(F)F)ccc1N1CCCC1 | -0.97 | x | 4 | 2 | -10 | i
Cc1ccc([N+](=O)[O-])cc1NC(=O)CCc1ccccc1 | -0.12 | -1 | 5 | -4 | 24 | i
CSc1nnc(-c2sc3cc(C(F)(F)F)cnc3c2-c2ccccc2)n1C | 2.1 | x | 40* | 24 | 7 | i
CNc1ccc(Br)cc(C(=O)/C=C/c2ccc(OC)cc2OC)c1=O | -0.16 | -4 | 4 | 6 | -16 | i
CC1CCC2(CC1)SCC(=O)N2c1ccc(F)cc1 (stereo unspecified) | 0.71 | 1 | x | x | -11 | x
